In ChEMBL document CHEMBL1128518, “Synthesis and anti-HIV-1 activity of thio analogues of dihydroalkoxybenzyloxopyrimidines” (J Med Chem, 1995):

Legend:
MT4 [1] = test: Dose required to achieve 50% protection of MT-4 cells from HIV-1 induced cytopathogenicity; format: functional, cell-based; settings: Homo sapiens
MT4 [2] = test: Compound dose required to reduce the viability of mock-infected cells by 50%; format: functional; settings: Homo sapiens
[3] = target: Human immunodeficiency virus type 1 reverse transcriptase (Human immunodeficiency virus 1, UniProt Q72547); test: Dose required to inhibit HIV-1 recombinant reverse transcriptase (rRT) activity by 50%.; format: functional
Method in brief: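 Highly purified recombinant HIV-1 RT, assayed for RNA-dependent DNA polymerase activity. Template-primer: poly(rC)-oligo(dG)12–18 at 0.5 OD260 units/mL, with [3H]dGTP (1 Ci/mmol). Incubated 20 min at 37 °C; acid-insoluble radioactivity counted on glass fiber filters. Value is the dose giving 50% inhibition; means of three experiments.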

MT4 [4] = test: Selectivity index calculated as the ratio between CC50 and EC50; format: functional
Method in brief: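 Ratio CC50/EC50, both from MTT-read 4-day MT-4 assays (mock-infected and HIV-1 IIIB-infected, 100 CCID50) run in parallel.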

MT4 [5] = test: Compound dose required to reduce the viability of mock-infected cells by 50%, as determined by the MTT method.; format: functional; settings: Homo sapiens
Method in brief: (§1)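 Mock-infected MT-4 cells (1 × 10^4/well) exposed to serial compound concentrations, run in parallel with the antiviral assay, 4 days at 37 °C. Viability read by MTT; CC50 is the dose reducing viability by 50%. Means of three separate experiments.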

MT4 [6] = test: Compound dose required to reduce the viability of mock-infected cells by 50%.; format: functional; settings: Homo sapiens; method in brief: as §1
MT4 [7] = test: Compound dose required to achieve 50% protection of MT-4 cells from HIV-1 induced cytopathogenicity.; format: functional, cell-based; settings: Homo sapiens
Method in brief: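 HIV-1 IIIB (100 CCID50/well) added to MT-4 cells (1 × 10^4/well) with or without serial compound concentrations; 4-day incubation at 37 °C. Viable cells counted by MTT; EC50 is the dose giving 50% protection from virus-induced cytopathogenicity. Means of three separate experiments.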

Structure (SMILES)	EC50 (MT4 [1]) [µM]	CC50 (MT4 [2]) [µM]	IC50 [3] [µM]	SI (MT4 [4])	CC50 (MT4 [5]) [µM]	CC50 (MT4 [6]) [µM]	EC50 (MT4 [7]) [µM]
Cc1c(O)nc(SC2CCCCC2)nc1Cc1ccccc1	0.6	> 318	4.3	>530	–	–	–
Oc1cc(Cc2ccccc2)nc(SC2CCCC2)n1	1.7	147	2.8	86	–	–	–
Cc1c(O)nc(SC(C)C)nc1Cc1ccccc1	1.8	140	2.5	77	–	–	–
Cc1cn([C@H]2C[C@H](N=[N+]=[N-])[C@@H](CO)O2)c(=O)[nH]c1=O [ZIDOVUDINE]	–	> 20	–	>2000	–	–	–
Cc1c(O)nc(SC2CCCC2)nc1Cc1ccccc1	0.6	> 333	3.4	>555	–	–	–
Cc1cccc(Cc2nc(SC(C)C)nc(O)c2C)c1	1.3	100	2.5	77	–	–	–
Cc1cccc(Cc2nc(SC3CCCCC3)nc(O)c2C)c1	0.6	> 304	1.3	>506	–	–	–
CC(C)Sc1nc(O)cc(Cc2ccccc2)n1	7.7	332	> 10	43	–	–	–
CC(C)=CCSc1nc(O)cc(Cc2cccc(C)c2)n1	13	193	–	15	–	–	–
Oc1cc(Cc2ccccc2)nc(SC2CCCCC2)n1	0.8	> 330	3	–	–	–	–
CSc1nc(O)c(C)c(Cc2cccc(C)c2)n1	3	385	2.5	128	–	–	–
Cc1cccc(Cc2nc(S)nc(O)c2C)c1	> 102	284	> 10	–	–	–	–
Cc1cccc(/C=C2/N=C(SCC(C)C)NC(=O)C2(C)C)c1	> 316	–	–	–	> 316	–	–
Cc1cccc(Cc2cc(O)nc(SC3CCCC3)n2)c1	1.2	> 333	2.6	>278	–	–	–
CCC(C)Sc1nc(O)c(C)c(Cc2ccccc2)n1 (stereo not drawn)	0.6	86	2.4	140	–	–	–
Cc1cccc(/C=C2/NC(=S)NC(=O)C2(C)C)c1	> 165	165	–	–	–	–	–
Cc1c(O)nc(S)nc1Cc1ccccc1	> 108	431	> 10	–	–	–	–
CSC1=N/C(=C/c2ccccc2)C(C)(C)C(=O)N1	3.1	160	6.1	53	–	–	–
Cc1cccc(/C=C2/N=C(SC3CCCCC3)NC(=O)C2(C)C)c1	> 292	> 292	–	–	–	–	–
CCC(C)SC1=N/C(=C/c2cccc(C)c2)C(C)(C)C(=O)N1 (stereo not drawn)	> 25	25	–	–	–	–	–
CC1(C)C(=O)NC(SC2CCCC2)=N/C1=C/c1ccccc1	10	18	> 10	1.8	–	–	–
CC(C)SC1=N/C(=C/c2ccccc2)C(C)(C)C(=O)N1	3.6	20	4.3	5.5	–	–	–
CC(C)CSc1nc(O)cc(Cc2ccccc2)n1	5.1	186	9.4	36	–	–	–

Structure (SMILES)	EC50 (MT4 [1]) [µM]	CC50 (MT4 [2]) [µM]	IC50 [3] [µM]	SI (MT4 [4])	CC50 (MT4 [5]) [µM]	CC50 (MT4 [6]) [µM]	EC50 (MT4 [7]) [µM]
CSC1=N/C(=C/c2cccc(C)c2)C(C)(C)C(=O)N1	> 5.2	5.2	–	–	–	–	–
CCC(C)Sc1nc(O)c(C)c(Cc2cccc(C)c2)n1 (stereo not drawn)	1	100	2.7	100	–	–	–
C=CCSc1nc(O)cc(Cc2cccc(C)c2)n1	3.6	188	–	52	–	–	–
Cc1cccc(/C=C2/N=C(SC3CCCC3)NC(=O)C2(C)C)c1	> 304	> 304	–	–	–	–	–
C/C=C/CSc1nc(O)cc(Cc2cccc(C)c2)n1	8	165	–	21	–	–	–
Cc1cccc(Cc2cc(O)nc(S)n2)c1	–	–	> 10	–	–	258	> 258
Cc1cccc(/C=C2/N=C(SC(C)C)NC(=O)C2(C)C)c1	> 69	69	–	–	–	–	–
CCC(C)SC1=N/C(=C/c2ccccc2)C(C)(C)C(=O)N1 (stereo not drawn)	3.3	16	4.3	4.8	–	–	–
CCC(C)Sc1nc(O)cc(Cc2ccccc2)n1 (stereo not drawn)	1.2	150	2.7	125	–	–	–
CCC(C)Sc1nc(O)cc(Cc2cccc(C)c2)n1 (stereo not drawn)	0.6	> 347	1.2	>578	–	–	–
CSc1nc(O)cc(Cc2ccccc2)n1	34.5	> 431	> 10	>12	–	–	–
Cc1cccc(Cc2nc(SC3CCCC3)nc(O)c2C)c1	0.6	> 318	3.4	>530	–	–	–
Cc1cccc(Cc2cc(O)nc(SC3CCCCC3)n2)c1	1.5	> 318	2.6	>212	–	–	–
Cc1cccc(Cc2nc(SCC(C)C)nc(O)c2C)c1	1.6	330	4.6	206	–	–	–
CC1(C)C(=O)NC(=S)N/C1=C/c1ccccc1	> 406	> 406	–	–	–	–	–
Cc1cccc(Cc2cc(O)nc(SC(C)C)n2)c1	1.3	225	2.9	173	–	–	–
CC1(C)C(=O)NC(SC2CCCCC2)=N/C1=C/c1ccccc1	9.1	91	> 10	10	–	–	–
CSc1nc(O)c(C)c(Cc2ccccc2)n1	1.2	> 406	4.9	>338	–	–	–
Cc1ccnc2c1NC(=O)c1cccnc1N2C1CC1 [NEVIRAPINE]	0.3	> 376	–	>1250	–	–	–
Cc1cccc(Cc2cc(O)nc(SCC(C)C)n2)c1	3.3	163	8.4	49	–	–	–
CSc1nc(O)cc(Cc2cccc(C)c2)n1	17	317	> 10	19	–	–	–
CC(C)CSC1=N/C(=C/c2ccccc2)C(C)(C)C(=O)N1	3.6	20	4.6	5.5	–	–	–
Cc1c(O)nc(SCC(C)C)nc1Cc1ccccc1	0.8	130	2.2	162	–	–	–
